Measurements from ChEMBL document CHEMBL2150929, “Lipidated peptidomimetics with improved antimicrobial activity” (ACS Med Chem Lett, 2012).
Converted amounts (≈) assume the structure as drawn. The source made the active and inactive calls. No cut-off for these calls is given here.

How the values were obtained:
[1] = system: Escherichia coli; experiment: Antimicrobial activity against Escherichia coli JM109 after 24 hrs by broth micro-dilution method; type: functional; details: JM109, 24 h
[2] = system: Pseudomonas aeruginosa; experiment: Antimicrobial activity against Pseudomonas aeruginosa ATCC 27853 after 24 hrs by broth micro-dilution method; type: functional; details: ATCC 27853, 24 h
[3] = system: Bacillus subtilis; experiment: Antimicrobial activity against Bacillus subtilis BR151 after 24 hrs by broth micro-dilution method; type: functional; details: BR151, 24 h
[4] = system: Candida albicans; experiment: Antimicrobial activity against Candida albicans ATCC 10231 after 48 hrs by broth micro-dilution method; type: functional; details: ATCC 10231, 48 h
[5] = system: Enterococcus faecalis; experiment: Antimicrobial activity against Vancomycin-resistant Enterococcus faecalis ATCC 700802 after 24 hrs by broth micro-dilution method; type: functional; details: ATCC 700802, 24 h
Procedure, shortened: (§1)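 MIC read as the lowest concentration giving complete inhibition of bacterial growth after 24 h of incubation. Pexiganan and a linear α-AApeptide were run alongside as positive controls.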

[6] = system: Staphylococcus aureus; experiment: Antimicrobial activity against methicillin-resistant Staphylococcus aureus ATCC 33592 after 24 hrs by broth micro-dilution method; type: functional; details: ATCC 33592, 24 h; procedure, shortened: as §1
[7] = Toxicity in RBC assessed as hemolysis; type: cell-based, Erythrocyte; details: for HC10: erythrocyte; for HC50: red blood cells (RBC)
Procedure, shortened: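 Hemolysis of red blood cells measured over a concentration range. H10 and H50 are the concentrations giving 10% and 50% hemolysis.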

[8] = system: Klebsiella pneumoniae; experiment: Antimicrobial activity against Klebsiella pneumoniae ATCC 13383 after 24 hrs by broth micro-dilution method; type: functional; details: ATCC 13383, 24 h
[9] = system: Staphylococcus epidermidis; experiment: Antimicrobial activity against methicillin-resistant Staphylococcus epidermidis RP62A after 24 hrs by broth micro-dilution method; type: functional; procedure, shortened: as §1
[10] = system: Escherichia coli; experiment: Induction of membrane disruption in Escherichia coli JM109 at 10 ug/ml after 2 hrs by Propidium iodide-staining based fluorescence microscopy; type: functional, organism-based
Procedure, shortened: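 E. coli exposed to 10 μg/mL for 2 h, then stained with DAPI, which labels all cells, and propidium iodide, which enters cells with damaged membranes. Red PI fluorescence imaged by fluorescence microscopy against untreated controls.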

**Q.** What does the source list for `CCCCCCCCCCCCCCCC(=O)NCCN(C(C)=O)[C@@H](C)C(=O)NCCN(C(C)=O)[C@@H](C)C(=O)NCCN(C(=O)CCCN)[C@@H](Cc1ccccc1)C(=O)NCCN(C(=O)CCCN)[C@@H](Cc1ccccc1)C(=O)NCCN(C(=O)CCCN)[C@@H](Cc1ccccc1)C(N)=O`?
**A.** MIC [1]: 30 µg/mL (≈ 21.5 µM); MIC [2]: 8 µg/mL (≈ 5.74 µM); MIC [3]: 2 µg/mL (≈ 1.43 µM); MIC [4]: 20 µg/mL (≈ 14.3 µM); MIC [5]: 4 µg/mL (≈ 2.87 µM); MIC [6]: 4 µg/mL (≈ 2.87 µM); HC10 [7]: 40 µg/mL; HC50 [7]: 400 µg/mL; MIC [8]: 8 µg/mL (≈ 5.74 µM); MIC [9]: 4 µg/mL (≈ 2.87 µM)

**Q.** For `CCCCCCCCCCCCCCCC(=O)NCCN(C(=O)CCC(C)C)[C@@H](CCCCN)C(=O)NCCN(C(=O)CCC(C)C)[C@@H](CCCCN)C(N)=O`, which MIC [1] is on record?
**A.** > 50 µg/mL

**Q.** And the MIC [2]?
**A.** > 50 µg/mL

**Q.** What about the MIC [3] of the same compound?
**A.** 2 µg/mL (≈ 2.52 µM)

**Q.** What about the MIC [4] of the same compound?
**A.** 2 µg/mL (≈ 2.52 µM)

**Q.** And the MIC [5]?
**A.** 1 µg/mL (≈ 1.26 µM)

**Q.** What about the MIC [6] of the same compound?
**A.** 5 µg/mL (≈ 6.3 µM)

**Q.** What about the HC10 [7] of the same compound?
**A.** > 500 µg/mL

**Q.** What about the HC50 [7] of the same compound?
**A.** > 500 µg/mL

**Q.** What about the MIC [8] of the same compound?
**A.** > 50 µg/mL

**Q.** What about the MIC [9] of the same compound?
**A.** 10 µg/mL (≈ 12.6 µM)

**Q.** For `CCCCCCCCCCCCCCCC(=O)NCCN(C(=O)CCc1ccccc1)[C@@H](CCCCN)C(=O)NCCN(C(=O)CCc1ccccc1)[C@@H](CCCCN)C(=O)NCCN(C(=O)CCc1ccccc1)[C@@H](CCCCN)C(N)=O`, which MIC [1] is on record?
**A.** > 50 µg/mL

**Q.** And the MIC [2]?
**A.** > 50 µg/mL

**Q.** And the MIC [3]?
**A.** 2 µg/mL (≈ 1.72 µM)

**Q.** What about the MIC [4] of the same compound?
**A.** > 50 µg/mL

**Q.** And the MIC [5]?
**A.** 10 µg/mL (≈ 8.58 µM)

**Q.** And the MIC [6]?
**A.** 8 µg/mL (≈ 6.86 µM)

**Q.** And the HC10 [7]?
**A.** 15 µg/mL

**Q.** What about the HC50 [7] of the same compound?
**A.** 150 µg/mL

**Q.** And the MIC [8]?
**A.** > 50 µg/mL

**Q.** And the MIC [9]?
**A.** 20 µg/mL (≈ 17.2 µM)

**Q.** With `CCCCCCCCCCCCCCCC(=O)NCCN(C(=O)CCc1ccccc1)[C@@H](CCCCN)C(=O)NCCN(C(=O)CCc1ccccc1)[C@@H](CCCCN)C(N)=O` as the compound, how does the MIC [1] read?
**A.** > 50 µg/mL

**Q.** What about the MIC [2] of the same compound?
**A.** > 50 µg/mL

**Q.** What about the MIC [3] of the same compound?
**A.** 4 µg/mL (≈ 4.64 µM)

**Q.** What about the MIC [4] of the same compound?
**A.** 2 µg/mL (≈ 2.32 µM)

**Q.** And the MIC [5]?
**A.** 3 µg/mL (≈ 3.48 µM)

**Q.** What about the MIC [6] of the same compound?
**A.** 8 µg/mL (≈ 9.28 µM)

**Q.** What about the HC10 [7] of the same compound?
**A.** > 500 µg/mL

**Q.** What about the HC50 [7] of the same compound?
**A.** > 500 µg/mL

**Q.** And the MIC [8]?
**A.** > 50 µg/mL

**Q.** What about the MIC [9] of the same compound?
**A.** 15 µg/mL (≈ 17.4 µM)

**Q.** What does the source list for `CCCCCCCCCCCCCCCC(=O)NCCN(C(=O)CCCN)[C@@H](Cc1ccccc1)C(=O)NCCN(C(=O)CCCN)[C@@H](Cc1ccccc1)C(=O)NCCN(C(=O)CCCN)[C@@H](Cc1ccccc1)C(N)=O`?
**A.** MIC [1]: 8 µg/mL (≈ 7.4 µM); MIC [2]: 20 µg/mL (≈ 18.5 µM); MIC [3]: 2 µg/mL (≈ 1.85 µM); MIC [4]: 3 µg/mL (≈ 2.77 µM); MIC [5]: 4 µg/mL (≈ 3.7 µM); MIC [6]: 4 µg/mL (≈ 3.7 µM); HC10 [7]: 50 µg/mL; HC50 [7]: 300 µg/mL; MIC [8]: > 50 µg/mL; MIC [9]: 8 µg/mL (≈ 7.4 µM)

**Q.** Which results are given for `CCCCCCCCCCCCCCCC(=O)NCCN(C(=O)CCCN)[C@@H](Cc1ccccc1)C(=O)NCCN(C(=O)CCCN)[C@@H](Cc1ccccc1)C(=O)NCCN(C(=O)CCCN)[C@@H](Cc1ccccc1)C(=O)NCCN(C(=O)CCCN)[C@@H](Cc1ccccc1)C(=O)NCCN(C(=O)CCCN)[C@@H](Cc1ccccc1)C(N)=O`?
**A.** MIC [1]: 4 µg/mL (≈ 2.45 µM); MIC [2]: 12 µg/mL (≈ 7.35 µM); Activity [10]: Active; MIC [3]: 4 µg/mL (≈ 2.45 µM); MIC [4]: 4 µg/mL (≈ 2.45 µM); MIC [5]: 4 µg/mL (≈ 2.45 µM); MIC [6]: 8 µg/mL (≈ 4.9 µM); HC10 [7]: 20 µg/mL; HC50 [7]: 250 µg/mL; MIC [8]: 8 µg/mL (≈ 4.9 µM); MIC [9]: 10 µg/mL (≈ 6.13 µM)

**Q.** Which MIC [1] does the source give for `CCCCCCCCCCCCCCCC(=O)NCCN(C(C)=O)[C@@H](C)C(=O)NCCN(C(C)=O)[C@@H](C)C(=O)NCCN(C(=O)CCCN)[C@@H](CCCCN)C(=O)NCCN(C(=O)CCCN)[C@@H](CCCCN)C(=O)NCCN(C(=O)CCCN)[C@@H](CCCCN)C(N)=O` here?
**A.** 4 µg/mL (≈ 2.99 µM)

**Q.** And the MIC [2]?
**A.** 10 µg/mL (≈ 7.48 µM)

**Q.** And the MIC [3]?
**A.** 4 µg/mL (≈ 2.99 µM)

**Q.** What about the MIC [4] of the same compound?
**A.** 10 µg/mL (≈ 7.48 µM)

**Q.** What about the MIC [5] of the same compound?
**A.** 20 µg/mL (≈ 15 µM)

**Q.** What about the MIC [6] of the same compound?
**A.** 8 µg/mL (≈ 5.98 µM)

**Q.** And the HC10 [7]?
**A.** 100 µg/mL

**Q.** And the HC50 [7]?
**A.** > 500 µg/mL

**Q.** And the MIC [8]?
**A.** 20 µg/mL (≈ 15 µM)

**Q.** And the MIC [9]?
**A.** 10 µg/mL (≈ 7.48 µM)

**Q.** Which MIC [1] does the source give for “H-GIGKFLKKAKKFGKAFVKILKK-NH2 [PEXIGANAN]” here?
**A.** 8 µg/mL

**Q.** And the MIC [2]?
**A.** 8 µg/mL

**Q.** What about the MIC [3] of the same compound?
**A.** 4 µg/mL

**Q.** What about the MIC [4] of the same compound?
**A.** 124 µg/mL

**Q.** And the MIC [5]?
**A.** 32 µg/mL

**Q.** And the MIC [6]?
**A.** 16 µg/mL

**Q.** What about the HC10 [7] of the same compound?
**A.** 181 µg/mL

**Q.** What about the HC50 [7] of the same compound?
**A.** 495 µg/mL

**Q.** What about the MIC [8] of the same compound?
**A.** 8 µg/mL

**Q.** And the MIC [9]?
**A.** 8 µg/mL
